Assay results published in ChEMBL document CHEMBL2434890, “Design, synthesis and structure-activity relationship of novel quinoxaline derivatives as cancer chemopreventive agent by inhibition of tyrosine kinase receptor” (Eur J Med Chem, 2013).

Tests used:
Type in all cases: cell-based
Raji [1] = assay: Inhibition of TPA-induced EBV early antigen activation infected in human Raji cells after 48 hrs by immunofluorescence method relative to control; details: human gammaherpesvirus 4
Raji [2] = assay: Inhibition of TPA-induced EBV early antigen activation infected in human Raji cells assessed as antigen activity at 10 mol ratio/TPA after 48 hrs by immunofluorescence method relative to control; parameters: scale not given: the % may be the effect or the level left; details: human gammaherpesvirus 4
Raji [3] = assay: Inhibition of TPA-induced EBV early antigen activation infected in human Raji cells assessed as antigen activity at 100 mol ratio/TPA after 48 hrs by immunofluorescence method relative to control; parameters: scale not given: the % may be the effect or the level left; details: human gammaherpesvirus 4
Raji [4] = assay: Inhibition of TPA-induced EBV early antigen activation infected in human Raji cells assessed as antigen activity at 500 mol ratio/TPA after 48 hrs by immunofluorescence method relative to control; parameters: scale not given: the % may be the effect or the level left; details: human gammaherpesvirus 4
[5] = Cytotoxicity against human Raji cells assessed as cell viability at 1000 mol ratio/TPA after 48 hrs by trypan blue staining method; details: read-out: Activity
Outline: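 Raji cells were treated as in the EBV-EA assay: 48 h at 37 °C with 4 mM n-butyric acid, […] and compound in DMSO (ca. 0.7%), dosed by mol ratio to TPA. Viability of the treated cells was determined by trypan blue staining.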

Raji [6] = assay: Inhibition of TPA-induced EBV early antigen activation infected in human Raji cells assessed as antigen activity at 1000 mol ratio/TPA after 48 hrs by immunofluorescence method relative to control; parameters: scale not given: the % may be the effect or the level left; details: human gammaherpesvirus 4
[7] = Inhibition of TRK in human MCF7 cells after 48 hrs by ELISA
Outline: (§1)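 HepG2 or MCF-7 cells, kept in DMEM with 10% heat-inactivated FCS and penicillin, seeded at 0.50×10⁶ per flask and treated 48 h at 37 °C, 5% CO₂ with compound in DMSO (2.5–40 μg/ml). Cells were homogenized in saline. TRK level was measured by double-antibody sandwich ELISA (OD 450 nm) against a standard curve, in triplicate. IC50 = 50% reduction of TRK relative to untreated cells.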

[8] = Inhibition of TRK in human HepG2 cells after 48 hrs by ELISA; outline: as §1

Row | IC50 [7] | IC50 [8] | SMILES | inhibition (Raji [1]) | Activity (Raji [2]) [%] | Activity (Raji [3]) [%] | Activity (Raji [4]) [%] | viability at 48 h, 1000 mol ratio/TPA [5] [%] | Activity (Raji [6]) [%]
1 | – | – | O=c1[nH]c2ccccc2nc1Cl | Dose-dependent effect | 100 | 80.2 | 48.5 | 50 | 16.7
2 | – | – | CN1C(=S)NNC12Nc1ccccc1NC2=O (stereo not given) | Dose-dependent effect | 100 | 84.6 | 48.3 | 60 | 18.7
3 | – | – | O=C1CN2C(=NN1)C(=O)Nc1ccccc12 | Dose-dependent effect | 100 | 78 | 46.3 | 60 | 13.6
4 | – | – | O=C1Nc2ccccc2N2C(O)=CNN=C12 | Dose-dependent effect | 100 | 77.6 | 46 | 60 | 13.2
5 | Not Active | Not Active | Oc1nc2ccccc2nc1O | Dose-dependent effect | 100 | 78.5 | 46.8 | 60 | 14.2
6 | 10.2 nM | 9 nM | NNc1nc2ccccc2[nH]c1=O | Dose-dependent effect | 100 | 78.1 | 46.5 | 60 | 14.9
7 | 4.15 nM | 3.5 nM | C=CCn1c(=O)c(N/N=C/c2c(OC)cccc2OC)nc2ccccc21 | Dose-dependent effect | 100 | 73.5 | 42 | 60 | 10.8
8 | – | – | O=C1CC(=O)N(c2nc3ccccc3[nH]c2=O)N1 | Dose-dependent effect | 100 | 83.9 | 48 | 60 | 17.5
9 | 4.85 nM | 4.5 nM | CCOC(=O)Cn1c(=O)c(N/N=C/c2ccc(N(C)C)cc2)nc2ccccc21 | Dose-dependent effect | 100 | 78.6 | 47.6 | 60 | 12.7
10 | 3.2 nM | 2.5 nM | COc1cccc2c1C(=O)c1c(O)c3c(c(O)c1C2=O)C[C@@](O)(C(=O)CO)C[C@@H]3O[C@H]1C[C@H](N)[C@H](O)[C@H](C)O1 [DOXORUBICIN] | – | – | – | – | – | –
11 | 30 nM | 25 nM | Oc1nc2ccccc2n2c(O)nnc12 | Dose-dependent effect | 100 | 79.1 | 47.2 | 60 | 15.6
12 | Not Active | Not Active | Oc1nc2ccccc2n2cnnc12 | Dose-dependent effect | 100 | 84.2 | 48.2 | 60 | 18.6
13 | 8.75 nM | 7.5 nM | COc1cccc(OC)c1/C=N/Nc1nc2ccccc2[nH]c1=O | Dose-dependent effect | 100 | 81 | 46.6 | 60 | 16.8
14 | – | – | O=C1CCC(=O)N(c2nc3ccccc3[nH]c2=O)N1 | Dose-dependent effect | 100 | 82.8 | 47.7 | 60 | 16.7
15 | Not Active | Not Active | O=C(c1ccccc1)N1C(=S)NNC12Nc1ccccc1NC2=O (stereo not given) | Dose-dependent effect | 100 | 85.2 | 49.1 | 60 | 19.1
16 | 20.2 nM | 18 nM | N=c1c(O)nnc2c(=O)[nH]c3ccccc3n12 | Dose-dependent effect | 100 | 79 | 47.1 | 60 | 15
17 | 27.8 nM | 20 nM | O=c1[nH]c2ccccc2n2c(=O)c(O)nnc12 | Dose-dependent effect | 100 | 78.6 | 47 | 60 | 14.2
18 | – | – | CC1(C)CC[C@]2(C(=O)O)CC[C@]3(C)C(=CC[C@@H]4[C@@]5(C)CC[C@H](O)C(C)(C)[C@@H]5CC[C@]43C)[C@@H]2C1 [OLEANOLIC_ACID] | – | 100 | 80 | 30 | 70 | 12.7
19 | 4.6 nM | 4.1 nM | CCOC(=O)Cn1c(=O)c(N/N=C/c2c(OC)cccc2OC)nc2ccccc21 | Dose-dependent effect | 100 | 75.6 | 45.7 | 60 | 13.5
20 | 11.8 nM | 9.8 nM | CN(C)c1ccc(/C=N/Nc2nc3ccccc3[nH]c2=O)cc1 | Dose-dependent effect | 100 | 71.7 | 42.2 | 60 | 13.9
21 | 17.2 nM | 15 nM | CC(C)=NNc1nc2ccccc2[nH]c1=O | Dose-dependent effect | 100 | 77 | 45 | 60 | 13.2
22 | 2.9 nM | 2.65 nM | C=CCn1c(=O)c(N/N=C/c2ccc(N(C)C)cc2)nc2ccccc21 | Dose-dependent effect | 100 | 73.2 | 41.6 | 60 | 10.1
